In PubChem BioAssay:
Activity calls are given as the source filed them.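 How the source made its calls, unless noted: active means current rise at least 3 SD above the untreated control mean in each of two repeat wells; inactive means the rest.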

Key:
[1] = thallium flux activation in parental CHO cells, counter-screen for KCNQ1 potentiator project (AID 493006;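 active means duplicate-averaged activation above buffer control mean plus 5 SD of those controls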;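 on activation: fluorescence ratio of max minus min over baseline after K+ and Tl+ depolarization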); conditions: parental CHO-K1 cells, FluxOR thallium flux, at 10 µM; hits give high values
In short: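 Assay system: parental CHO-K1 cells lacking KCNQ1, loaded with FluxOR thallium dye; timing: dye 90 min RT, compound 20 min RT; signal: kinetic thallium-flux fluorescence; repeats: duplicate wells per compound, percent values averaged; benchmarks: buffer and R-L3 controls; reagent: Potassium/thallium depolarization pulse; read-out: fluorescence change ratio scaled 0% buffer, 100% R-L3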

[2] = target: Potassium voltage-gated channel subfamily KQT member 1 (Homo sapiens) (UniProt P51787); assay: KCNQ1 potassium channel potentiators, confirmation, FluxOR thallium flux, CHO cells, duplicates (AID 493007;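 active means potentiation averaged over duplicate wells exceeding buffer-only control mean by more than 3 SD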;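 on outcome: cells depolarized by a potassium plus thallium sulfate stimulus after compound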); conditions: KCNQ1 cell line, FluxOR thallium flux fluorescence, at 10 µM; hits give high values, % of reference activator effect, buffer zero
In short: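 material = CHO cells stably expressing the KCNQ1 potassium channel | repeats = duplicate wells per compound | measure = percent activation between buffer and R-L3 responses | signal = FluxOR thallium-flux fluorescence, kinetic read | schedule = FluxOR dye loading 90 min, compound exposure 20 min, room temperature | control set = buffer and R-L3 controls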

[3] = target: Potassium voltage-gated channel subfamily KQT member 2 (Rattus norvegicus) (UniProt O88943); assay: rat KCNQ2 channel potentiation, selectivity assay for KCNQ1 potentiator project, KCNQ2-CHO-K1 cells (AID 493009;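 active means mean duplicate potentiation above the buffer control mean plus 5 SD of buffer wells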;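 further: assay conditions were tuned for KCNQ1 rather than KCNQ2 modulators; signal is max minus min fluorescence divided by baseline after thallium stimulus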); conditions: FluxOR thallium flux fluorescence, at 10 µM; hits give high values, scaled: buffer 0, activator control 100
[4] = target: Potassium voltage-gated channel subfamily KQT member 1 (Homo sapiens) (UniProt P51787); assay: KCNQ1 channel current potentiators, confirmation, orthogonal assay for KCNQ1 potentiator project, IonWorks patch clamp, KCNQ1-CHO cells (AID 493184); conditions: automated patch clamp current, at 10 µM; hits give high values
In short: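 Assay system – CHO cells carrying KCNQ1 · Medium – pH 7.4 external bath · Probe or stimulus – depolarizing pulse to +40 mV from -90 mV · Compound dosing – one dose, 10 µM final · Measured by – automated perforated-patch electrophysiology · Measure – % potentiation of steady-state current relative to pre-compound · Repeats – two replicates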

Potassium voltage-gated channel subfamily KQT member 2 (Rattus norvegicus), sequence (O88943 whole entry, looked up): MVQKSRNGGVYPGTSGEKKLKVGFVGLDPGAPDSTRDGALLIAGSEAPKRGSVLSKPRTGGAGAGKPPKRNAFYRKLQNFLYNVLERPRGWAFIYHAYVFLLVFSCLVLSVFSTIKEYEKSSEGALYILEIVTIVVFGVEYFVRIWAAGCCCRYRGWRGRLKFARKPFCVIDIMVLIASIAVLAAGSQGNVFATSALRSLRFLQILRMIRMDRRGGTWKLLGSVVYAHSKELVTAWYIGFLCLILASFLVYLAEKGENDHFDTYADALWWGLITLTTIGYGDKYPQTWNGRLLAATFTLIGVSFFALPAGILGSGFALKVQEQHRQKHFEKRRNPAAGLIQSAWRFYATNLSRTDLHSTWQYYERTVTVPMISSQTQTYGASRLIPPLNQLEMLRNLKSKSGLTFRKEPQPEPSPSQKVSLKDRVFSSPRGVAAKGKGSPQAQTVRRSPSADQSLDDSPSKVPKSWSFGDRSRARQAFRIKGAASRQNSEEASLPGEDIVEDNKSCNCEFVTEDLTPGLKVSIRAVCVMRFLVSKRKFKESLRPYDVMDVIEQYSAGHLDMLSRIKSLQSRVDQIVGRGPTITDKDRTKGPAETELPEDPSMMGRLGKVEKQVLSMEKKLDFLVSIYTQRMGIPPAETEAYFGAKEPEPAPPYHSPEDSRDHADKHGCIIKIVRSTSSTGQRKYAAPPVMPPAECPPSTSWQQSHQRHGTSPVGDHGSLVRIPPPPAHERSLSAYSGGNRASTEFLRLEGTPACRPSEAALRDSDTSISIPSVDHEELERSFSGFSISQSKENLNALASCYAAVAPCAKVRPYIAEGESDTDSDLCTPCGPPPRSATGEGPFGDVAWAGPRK
Potassium voltage-gated channel subfamily KQT member 1 (Homo sapiens), sequence (P51787 whole entry, looked up): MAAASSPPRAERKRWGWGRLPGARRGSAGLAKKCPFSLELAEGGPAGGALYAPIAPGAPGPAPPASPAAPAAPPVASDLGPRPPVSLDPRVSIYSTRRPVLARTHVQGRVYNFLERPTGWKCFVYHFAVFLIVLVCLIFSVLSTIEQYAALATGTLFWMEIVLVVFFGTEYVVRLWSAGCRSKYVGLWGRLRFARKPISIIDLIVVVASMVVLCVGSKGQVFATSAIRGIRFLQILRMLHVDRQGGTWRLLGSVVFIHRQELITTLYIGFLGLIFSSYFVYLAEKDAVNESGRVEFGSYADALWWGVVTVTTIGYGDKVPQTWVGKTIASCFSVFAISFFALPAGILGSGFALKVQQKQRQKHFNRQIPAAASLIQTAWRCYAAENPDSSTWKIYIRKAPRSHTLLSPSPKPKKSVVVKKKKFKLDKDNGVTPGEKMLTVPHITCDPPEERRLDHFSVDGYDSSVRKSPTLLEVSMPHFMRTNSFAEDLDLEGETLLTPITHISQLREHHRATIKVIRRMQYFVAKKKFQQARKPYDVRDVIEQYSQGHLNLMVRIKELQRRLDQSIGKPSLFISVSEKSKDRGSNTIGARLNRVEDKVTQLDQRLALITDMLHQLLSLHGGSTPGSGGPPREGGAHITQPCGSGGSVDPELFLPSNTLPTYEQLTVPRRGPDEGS

| Structure (SMILES) | outcome [1] | outcome [2] | outcome [3] | outcome [4] | potentiation [2] | activation [1] | potentiation [3] |
| --- | --- | --- | --- | --- | --- | --- | --- |
| O=C(Nc1ccncc1)c1ccc([N+](=O)[O-])cc1Cl | inactive | inactive | inactive | inactive | – | – | – |
| Cn1cccc1/C=N/n1c(-c2ccc(C(C)(C)C)cc2)n[nH]c1=S | inactive | – | inactive | inactive | 266% (active) | – | – |
| C=CCN(CC=C)C(=S)NC(=O)Cc1cccc2ccccc12 | – | – | – | inactive | 68.5% (active) | 210% (active) | 245% (active) |
| Cc1onc(-c2ccccc2)c1C(=O)N1CCN(S(=O)(=O)c2ccc(OC(F)(F)F)cc2)CC1 | inactive | inactive | inactive | inactive | – | – | – |
| CN(C)CCCn1c(=O)n(C2CCCCC2)c(=O)c2c3c(sc21)CCCCC3 | – | – | – | inactive | 224% (active) | 167% (active) | 154% (active) |
| C=CCn1c(=S)[nH]c2nc3c(cc2c1=O)CCCC3 | inactive | – | – | inactive | 34% (active) | – | 152% (active) |
| CCCCn1c(=S)[nH]c2ccccc2c1=O | – | – | – | inactive | 50.5% (active) | 160% (active) | 187% (active) |
| O=C(CN1CCOCC1)N1CCN(c2nnc(-c3ccccc3)c3ccccc23)CC1 | inactive | inactive | inactive | inactive | – | – | – |
| CCC1(c2ccccc2)NC(=S)N(c2ccc(C)c(C)c2)N1 (centres undefined) | – | – | – | inactive | 271% (active) | 542% (active) | 572% (active) |
| S=c1[nH]cnc2sc(-c3ccccc3)cc12 | – | – | – | inactive | 274% (active) | 520% (active) | 586% (active) |
| CCNC(=S)/N=C(\N)Nc1nc(C)c2cc(C)ccc2n1 | inactive | inactive | inactive | inactive | – | – | – |
| COc1ccccc1C(=O)NNC(=O)C(=O)Nc1ccc(C)c(Cl)c1 | – | – | – | inactive | 235% (active) | 552% (active) | 512% (active) |
| CCOC(=O)Cc1cc(=O)n2[nH]c(C)c(-c3ccc(Cl)cc3)c2n1 | inactive | inactive | inactive | inactive | – | – | – |
| CCC1CCCCN1C(=S)NC(=O)c1cccc([N+](=O)[O-])c1 (centres undefined) | – | – | – | inactive | 57% (active) | 232% (active) | 284% (active) |
| COc1ccc(C2c3ccc4ccccc4c3Oc3ncn(CCN4CCOCC4)c(=N)c32)cc1 (centres undefined) | inactive | inactive | inactive | inactive | – | – | – |
| COC(=O)c1ccc(NC(=S)NC(=O)c2cc(-c3ccccc3)nc3ccccc23)cc1 | – | – | – | inactive | 37% (active) | 174% (active) | 178% (active) |
| COC(=O)c1ccc(N2CCN(S(=O)(=O)c3ccc(Br)cc3)CC2)c([N+](=O)[O-])c1 | inactive | inactive | inactive | inactive | – | – | – |
| Cc1cc(/C=C2\C(=N)N3N=C(C(C)C)SC3=NC2=O)c(C)n1Cc1ccccc1 | inactive | inactive | inactive | inactive | – | – | – |
| CC(C)CC(=O)O/N=C1\C(=O)N(c2ccccc2)c2ccccc21 | inactive | inactive | inactive | inactive | – | – | – |
| CSc1ccc(/C=N/n2c(Cc3ccc(Br)cc3)n[nH]c2=S)cc1 | inactive | – | – | inactive | 174% (active) | – | 168% (active) |
| COc1cccc(C=O)c1OCCCOc1cccc2cccnc12 | inactive | inactive | inactive | inactive | – | – | – |

| Structure (SMILES) | outcome [1] | outcome [2] | outcome [3] | outcome [4] | potentiation [2] | activation [1] | potentiation [3] |
| --- | --- | --- | --- | --- | --- | --- | --- |
| CCOc1ccc(CN(CCC#N)C(=S)NC(=O)c2ccccc2)cc1 | – | – | – | inactive | 47% (active) | 149% (active) | 216% (active) |
| O=C(NC(=S)Nc1ccccc1F)c1ccc(Br)o1 | – | – | – | inactive | 55.5% (active) | 230% (active) | 261% (active) |
| COc1cccc(C2=NOC(C(=O)NCc3ccccc3)C2)c1 (centres undefined) | inactive | inactive | inactive | inactive | – | – | – |
| NC(=S)n1[nH]c(-c2ccc([N+](=O)[O-])cc2)c(N=Nc2cccc(Cl)c2)c1=O | – | – | – | inactive | 34.5% (active) | 150% (active) | 179% (active) |
| O=C(NCc1ccc(F)cc1)C1CCC(CNS(=O)(=O)c2ccccc2)CC1 (centres undefined) | inactive | inactive | inactive | inactive | – | – | – |
| CCCN1C(=O)/C(=C/c2ccc(C)s2)NC1=S | – | – | – | inactive | 194% (active) | 395% (active) | 412% (active) |
| COc1ccc(-n2cc(-c3ccccc3)c3c(=S)nc[nH]c32)cc1 | – | – | – | inactive | 38% (active) | 137% (active) | 172% (active) |
| O=C1/C(=C/c2cccc(F)c2)SC(=S)N1NS(=O)(=O)c1ccccc1 | – | inactive | inactive | inactive | – | 146% (active) | – |
| CCCn1c(=S)[nH]c2ccccc2c1=O | – | – | – | inactive | 18.5% (active) | 153% (active) | 168% (active) |
| N#C/C=C1/NC(=O)c2ccccc2S1 | – | – | – | inactive | 22.5% (active) | 138% (active) | 166% (active) |
| COc1cc(Br)cc(/C=N/c2ncn[nH]2)c1O | – | – | inactive | inactive | 18.5% (active) | 140% (active) | – |
| CC1=CC(=O)C=C(C)C1=NOS(=O)(=O)c1ccccc1 | inactive | inactive | inactive | inactive | – | – | – |
| O=[N+]([O-])c1cccc(-c2ccc3nnc(SCc4ccccn4)n3n2)c1 | inactive | inactive | inactive | inactive | – | – | – |
| Cc1cc(C)n(-c2nc(NCCN(C)C)c3c4c(sc3n2)COC(C)(C)C4)n1 | inactive | inactive | inactive | inactive | – | – | – |
| COc1cc(C(=O)NC(=S)N(CCc2ccccc2)CCc2ccccc2)cc(OC)c1OC | – | – | – | inactive | 104% (active) | 198% (active) | 256% (active) |
| Cc1ccc(C)c(N2CCN(C(=O)CCS(=O)(=O)c3ccc4c(c3)NC(=O)CO4)CC2)c1 | inactive | inactive | inactive | inactive | – | – | – |
| Cc1ccc(Cl)cc1NC(=S)N/N=C/c1cccc2ccccc12 | inactive | – | inactive | inactive | 32% (active) | – | – |
| CCCCn1c(SCC(N)=O)nc2ccc(N3CCOCC3)cc2c1=O | inactive | inactive | inactive | inactive | – | – | – |
| Cc1ccc(C(C#N)c2ccc3c(C(F)(F)F)cc(C(F)(F)F)nc3n2)cc1 (centres undefined) | – | – | – | inactive | 114% (active) | 150% (active) | 222% (active) |
| Cc1cccc(C)c1NC(=S)NC(=O)c1ccc(Br)o1 | – | – | – | inactive | 122% (active) | 394% (active) | 412% (active) |
| O=C(CN1CCN(Cc2ccc(F)cc2Cl)C1=O)NCCc1ccccc1 | inactive | inactive | inactive | inactive | – | – | – |

| Structure (SMILES) | outcome [1] | outcome [2] | outcome [3] | outcome [4] | potentiation [2] | activation [1] | potentiation [3] |
| --- | --- | --- | --- | --- | --- | --- | --- |
| O=C(NCCCn1ccnc1)c1cc(C2CC2)on1 | inactive | inactive | inactive | inactive | – | – | – |
| CCOc1ccc(NC(=O)Cn2nnc(-c3ccccc3NC(=O)c3cccs3)n2)cc1 | inactive | inactive | inactive | inactive | – | – | – |
| COC(=O)C(C)Sc1nc2c(c(=O)n(C)c(=O)n2C)n1Cc1cccc(C)c1 (centres undefined) | inactive | inactive | inactive | inactive | – | – | – |
| CCOc1ccc2nc(/N=C/c3nc(-c4ccccc4)oc3O)sc2c1 | – | – | – | inactive | 52.5% (active) | 150% (active) | 190% (active) |
| O=C(Nc1nc2c(Br)cc(Br)cc2c(=O)s1)C1CCC1 | – | – | – | inactive | 29% (active) | 192% (active) | 176% (active) |
| COc1cc2c3nnc(-c4ccccc4)c-3cn(Cc3ccc(F)cc3)c2cc1OC | inactive | inactive | inactive | inactive | – | – | – |
| CCOc1ccc2nc(N3C(=O)/C(=C/c4ccccc4)NC3=S)sc2c1 | – | – | – | inactive | 367% (active) | 442% (active) | 700% (active) |
| COC(=O)c1ccccc1NC(=S)NC(NC(=O)c1ccco1)C(Cl)(Cl)Cl (centres undefined) | – | – | – | inactive | 54% (active) | 138% (active) | 232% (active) |
| CCN(CC)C(=S)NC(=O)c1ccc(Cl)cc1Cl | – | – | – | inactive | 50% (active) | 226% (active) | 196% (active) |
| COc1cccc(-c2nnc(Nc3nc4c(F)cccc4s3)o2)c1 | – | – | – | inactive | 91.5% (active) | 278% (active) | 280% (active) |
| CC1CCCCN1S(=O)(=O)c1ccc(S(=O)(=O)N(CC(=O)Nc2ccccc2)Cc2cccs2)cc1 (centres undefined) | inactive | inactive | inactive | inactive | – | – | – |
| O=C(Cn1c(=O)oc2ccccc21)N1CCN(c2ccc(N3CCOCC3)nn2)CC1 | inactive | inactive | inactive | inactive | – | – | – |
| COc1ccc(Cl)cc1N(C)C(=O)CCNC(=O)Cn1cnc2ccccc2c1=O | inactive | – | – | inactive | 22.5% (active) | – | 157% (active) |
| CC(=O)SCC(=O)N=c1sc2cc(F)ccc2n1C | inactive | inactive | inactive | inactive | – | – | – |
| CC(=O)/C=C1/C(=O)Nc2ccccc21 | – | – | – | inactive | 63.5% (active) | 167% (active) | 188% (active) |
| Cc1sc(-n2c(C)cc(/C=N/n3cnnc3)c2C)c(C#N)c1C | inactive | – | inactive | inactive | 17.5% (active) | – | – |
| O=C(O)CCC(=O)Nc1ccc(-c2nc3ccc(C(=O)c4ccccc4)cc3[nH]2)cc1 | inactive | inactive | inactive | inactive | – | – | – |
| O=C(C1CCN(Cc2ccccc2)CC1)N1CCN(C/C=C/c2ccccc2)CC1 | inactive | inactive | inactive | inactive | – | – | – |
| O=P(CCCCCCCCCP(=O)(c1ccccc1)c1ccccc1)(c1ccccc1)c1ccccc1 | – | – | – | inactive | 96.5% (active) | 256% (active) | 327% (active) |
